# Experimental data as given in ChEMBL document CHEMBL1221302, “Discovery of imidazo[1,2-b]pyridazine derivatives as IKKbeta inhibitors. Part 1: Hit-to-lead study and structure-activity relationship” (Bioorg Med Chem Lett, 2010).
# Columns and labels:
# THP-1 = test: Antiinflammatory activity in human THP1 cells assessed as inhibition of LPS-induced TNFalpha production after 4 hrs by ELISA; assay type: functional, cell-based; settings: THP-1, 4 h
# Procedure, shortened: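 THP-1 cells primed 3–4 days with 100 nM calcitriol in RPMI-1640 containing 10% FBS, then cultured overnight without calcitriol. Resuspended in RPMI-1640 with 25 mM HEPES at 1.5×10^5 cells/mL. Compound and E. coli O111:B4 LPS added together, 4 h at 37 °C in 5% CO2. TNFα measured in the centrifuged supernatant by ELISA.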
# [1] = biological target: T1, Inhibitor of nuclear factor kappa-B kinase subunit beta (Homo sapiens, UniProt O14920); test: Inhibition of purified His-tagged IKK-beta after 15 mins
# T1 sequence (O14920 whole entry): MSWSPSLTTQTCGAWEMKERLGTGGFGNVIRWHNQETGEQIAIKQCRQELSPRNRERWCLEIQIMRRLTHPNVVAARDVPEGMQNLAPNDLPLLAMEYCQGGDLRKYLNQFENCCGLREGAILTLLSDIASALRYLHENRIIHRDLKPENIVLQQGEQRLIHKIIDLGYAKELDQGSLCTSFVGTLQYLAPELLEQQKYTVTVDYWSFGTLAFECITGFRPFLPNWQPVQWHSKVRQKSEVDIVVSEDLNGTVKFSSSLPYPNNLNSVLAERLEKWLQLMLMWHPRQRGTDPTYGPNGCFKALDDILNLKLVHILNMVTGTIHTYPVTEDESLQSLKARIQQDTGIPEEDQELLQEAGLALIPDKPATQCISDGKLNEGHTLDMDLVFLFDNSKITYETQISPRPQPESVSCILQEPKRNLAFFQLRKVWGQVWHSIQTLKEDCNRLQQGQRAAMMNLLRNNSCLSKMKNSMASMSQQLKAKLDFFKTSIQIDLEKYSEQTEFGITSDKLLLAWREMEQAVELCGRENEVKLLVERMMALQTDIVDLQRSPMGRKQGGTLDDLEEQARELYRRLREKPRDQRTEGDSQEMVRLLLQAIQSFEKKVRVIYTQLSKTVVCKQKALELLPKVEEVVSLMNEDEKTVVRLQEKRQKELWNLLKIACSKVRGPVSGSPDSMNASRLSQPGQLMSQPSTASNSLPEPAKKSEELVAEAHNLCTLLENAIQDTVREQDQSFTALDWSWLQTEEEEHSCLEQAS
# [2] = biological target: Cyclin-dependent kinase 2 (Homo sapiens, UniProt P24941); test: Inhibition of recombinant CDK2 after 15 mins
# [3] = biological target: T2, Inhibitor of nuclear factor kappa-B kinase subunit alpha (Homo sapiens, UniProt O15111); test: Inhibition of recombinant IKKalpha after 15 mins
# T2 sequence (O15111 whole entry): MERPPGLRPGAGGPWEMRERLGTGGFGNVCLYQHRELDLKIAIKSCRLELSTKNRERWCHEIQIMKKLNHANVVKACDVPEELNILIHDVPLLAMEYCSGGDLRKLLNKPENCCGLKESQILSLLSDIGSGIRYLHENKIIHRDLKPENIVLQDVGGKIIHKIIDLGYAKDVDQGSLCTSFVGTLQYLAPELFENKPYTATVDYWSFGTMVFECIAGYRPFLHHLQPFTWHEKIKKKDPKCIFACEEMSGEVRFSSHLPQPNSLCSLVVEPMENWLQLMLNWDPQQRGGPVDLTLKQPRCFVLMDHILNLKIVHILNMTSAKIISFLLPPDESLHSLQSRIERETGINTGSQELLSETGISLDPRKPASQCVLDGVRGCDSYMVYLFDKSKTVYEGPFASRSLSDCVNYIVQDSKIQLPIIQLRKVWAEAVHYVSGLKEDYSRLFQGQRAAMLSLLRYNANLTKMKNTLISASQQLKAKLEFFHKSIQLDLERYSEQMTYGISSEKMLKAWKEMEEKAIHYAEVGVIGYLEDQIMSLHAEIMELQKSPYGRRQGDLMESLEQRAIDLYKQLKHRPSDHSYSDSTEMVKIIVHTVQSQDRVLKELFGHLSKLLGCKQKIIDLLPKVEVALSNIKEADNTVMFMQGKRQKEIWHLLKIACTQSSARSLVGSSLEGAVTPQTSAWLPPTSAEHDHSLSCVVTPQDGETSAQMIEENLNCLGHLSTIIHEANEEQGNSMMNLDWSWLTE
# [4] = biological target: Glycogen synthase kinase-3 beta (Homo sapiens, UniProt P49841); test: Inhibition of recombinant GSK3-beta after 15 mins
# Sequence of Glycogen synthase kinase-3 beta (P49841 whole entry): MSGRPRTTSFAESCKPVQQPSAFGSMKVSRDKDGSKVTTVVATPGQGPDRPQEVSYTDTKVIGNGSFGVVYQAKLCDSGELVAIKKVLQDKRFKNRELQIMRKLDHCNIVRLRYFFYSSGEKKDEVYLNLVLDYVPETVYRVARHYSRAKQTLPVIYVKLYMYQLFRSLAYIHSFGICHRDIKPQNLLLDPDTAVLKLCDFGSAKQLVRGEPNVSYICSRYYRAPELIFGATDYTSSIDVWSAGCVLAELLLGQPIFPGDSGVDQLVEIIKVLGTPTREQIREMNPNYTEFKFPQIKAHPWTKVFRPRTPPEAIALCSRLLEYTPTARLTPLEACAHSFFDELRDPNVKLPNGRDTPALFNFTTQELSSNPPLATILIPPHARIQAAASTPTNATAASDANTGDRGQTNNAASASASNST
# Procedure, shortened: (§1)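 Each recombinant kinase was assayed with ATP at its own Km.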
# [5] = biological target: Mitogen-activated protein kinase 14 (Homo sapiens, UniProt Q16539); test: Inhibition of recombinant p38alpha after 15 mins; procedure, shortened: as §1
# Sequence of Mitogen-activated protein kinase 14 (Q16539 whole entry): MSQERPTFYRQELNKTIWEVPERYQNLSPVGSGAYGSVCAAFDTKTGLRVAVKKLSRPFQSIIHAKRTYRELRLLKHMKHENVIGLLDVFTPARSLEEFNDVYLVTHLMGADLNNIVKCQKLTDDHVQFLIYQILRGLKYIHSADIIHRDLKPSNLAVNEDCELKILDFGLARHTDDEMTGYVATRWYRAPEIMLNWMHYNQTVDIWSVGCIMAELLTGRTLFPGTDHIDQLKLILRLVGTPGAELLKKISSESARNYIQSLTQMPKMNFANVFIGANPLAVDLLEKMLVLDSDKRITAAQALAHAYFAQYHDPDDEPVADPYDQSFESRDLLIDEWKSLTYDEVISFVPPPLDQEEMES
# [6] = biological target: Mitogen-activated protein kinase 10 (Homo sapiens, UniProt P53779); test: Inhibition of recombinant JNK3 after 15 mins; procedure, shortened: as §1
# Sequence of Mitogen-activated protein kinase 10 (P53779 whole entry): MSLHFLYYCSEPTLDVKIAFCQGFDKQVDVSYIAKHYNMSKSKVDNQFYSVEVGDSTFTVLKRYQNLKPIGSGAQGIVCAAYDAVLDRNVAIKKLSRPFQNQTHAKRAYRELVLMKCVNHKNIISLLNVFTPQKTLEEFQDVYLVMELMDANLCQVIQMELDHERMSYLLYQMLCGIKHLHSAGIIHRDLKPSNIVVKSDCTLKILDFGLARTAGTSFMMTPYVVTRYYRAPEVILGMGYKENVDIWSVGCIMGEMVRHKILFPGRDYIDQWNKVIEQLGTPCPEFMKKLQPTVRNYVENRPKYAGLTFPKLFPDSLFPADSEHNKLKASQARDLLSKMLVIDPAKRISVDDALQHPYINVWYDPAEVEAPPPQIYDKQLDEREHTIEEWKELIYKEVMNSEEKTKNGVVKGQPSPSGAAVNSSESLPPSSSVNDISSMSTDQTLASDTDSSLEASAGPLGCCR
# [7] = Apparent permeability of the compound at pH 7.4 by PAMPA method; assay type: ADME
Compound,IC50 (THP-1) [µM],IC50 [1] [µM],other results
CN(C)CCN(C)C(=O)c1ccc(-c2cnc3ccc(NCC4CC4)nn23)cc1,2.4,,
O=C(NC[C@@H]1CCCN1)c1ccc(-c2cnc3ccc(NCCCn4ccnc4)nn23)cc1,> 30,0.38,
CC(C)(N)CNC(=O)c1ccc(-c2cnc3ccc(NCc4ccc(Cl)c(Cl)c4)nn23)cc1,6.5,,
O=C(NC[C@@H]1CCCN1)c1ccc(-c2cnc3ccc(N[C@H]4CC[C@H](O)CC4)nn23)cc1,> 30,,
CN(C)c1ccc2ncc(-c3ccc(C(=O)NC[C@@H]4CCCN4)cc3)n2n1,20,,
O=C(NC[C@@H]1CCCN1)c1ccc(-c2cnc3ccc(NCc4ccc(Cl)c(Cl)c4)nn23)cc1,4,0.32,IC50 [2]: 95 µM; IC50 [3]: 2.2 µM; Papp [7]: < 20 nm/s; IC50 [4]: > 100 µM; IC50 [5]: > 100 µM; IC50 [6]: > 100 µM
CN(C)CCNC(=O)c1ccc(-c2cnc3ccc(NCc4ccc(Cl)c(Cl)c4)nn23)cc1,> 30,,IC50 [2]: > 100 µM; IC50 [4]: > 100 µM
O=C(NCc1ccccn1)c1ccc(-c2cnc3ccc(NCc4ccc(Cl)c(Cl)c4)nn23)cc1,> 30,,
NCCNC(=O)c1ccc(-c2cnc3ccc(NCc4ccc(Cl)c(Cl)c4)nn23)cc1,2.4,,
NC1CN(C(=O)c2ccc(-c3cnc4ccc(NCc5ccc(Cl)c(Cl)c5)nn34)cc2)C1,> 30,,
CCNC(=O)c1ccc(-c2cnc3ccc(NCc4ccc(Cl)c(Cl)c4)nn23)cc1,27,27,
O=C(NC[C@@H]1CCCN1)c1ccc(-c2cnc3ccc(NCCO)nn23)cc1,> 30,,
O=C(c1ccc(-c2cnc3ccc(NCC4CC4)nn23)cc1)N1CCC[C@@H]1CN1CCCC1,2.1,0.16,
CN(C)CCCNC(=O)c1ccc(-c2cnc3ccc(NCc4ccc(Cl)c(Cl)c4)nn23)cc1,> 30,,
O=C(NC[C@@H]1CCCN1)c1ccc(-c2cnc3ccc(NC4CC4)nn23)cc1,3.2,,
NC(=O)c1ccc(-c2cnc3ccc(NCc4ccc(Cl)c(Cl)c4)nn23)cc1,1.7,,

Compound,IC50 (THP-1) [µM],IC50 [1] [µM],other results
O=C(NC[C@@H]1CCCCN1)c1ccc(-c2cnc3ccc(NCC4CC4)nn23)cc1,1.5,,
CN1CCN(C(=O)c2ccc(-c3cnc4ccc(NCc5ccc(Cl)c(Cl)c5)nn34)cc2)CC1,12,,
CCN(CC)CCNC(=O)c1ccc(-c2cnc3ccc(NCC4CC4)nn23)cc1,1.2,,
CC(N)CNC(=O)c1ccc(-c2cnc3ccc(NCC4CC4)nn23)cc1 (stereo not drawn),1.5,0.31,
CC(=O)NCCNc1ccc2ncc(-c3ccc(C(=O)NC[C@@H]4CCCN4)cc3)n2n1,> 30,,
O=C(NCCNc1ccccc1)c1ccc(-c2cnc3ccc(NCc4ccc(Cl)c(Cl)c4)nn23)cc1,> 30,,
O=C(NC[C@@H]1CCCN1)c1ccc(-c2cnc3ccc(NCc4ccccc4)nn23)cc1,3.7,,
O=C(c1ccc(-c2cnc3ccc(NCC4CC4)nn23)cc1)N1CCC[C@H]1CN1CCCC1,,5.1,
NCCCNC(=O)c1ccc(-c2cnc3ccc(NCc4ccc(Cl)c(Cl)c4)nn23)cc1,4.7,,
O=C(NC[C@@H]1CCCN1)c1ccc(-c2cnc3ccc(NCc4cccc(Cl)c4)nn23)cc1,2.7,0.19,IC50 [2]: > 100 µM; IC50 [3]: > 4 µM; Papp [7]: < 20 nm/s; IC50 [4]: > 100 µM; IC50 [5]: > 100 µM; IC50 [6]: 78 µM
O=C(NCCN1CCOCC1)c1ccc(-c2cnc3ccc(NCc4ccc(Cl)c(Cl)c4)nn23)cc1,,> 30,
O=C(NC[C@H]1CCCN1)c1ccc(-c2cnc3ccc(NCC4CC4)nn23)cc1,1.6,0.1,
CC(CN(C)C)NC(=O)c1ccc(-c2cnc3ccc(NCC4CC4)nn23)cc1 (stereo not drawn),2.1,,
O=C(NC[C@@H]1CCCN1)c1ccc(-c2cnc3ccc(NCCc4cnc[nH]4)nn23)cc1,> 30,3,
O=C(NC[C@@H]1CCCN1)c1ccc(-c2cnc3ccc(NCC4CC4)nn23)cc1,0.69,0.055,IC50 [2]: > 100 µM; IC50 [3]: 40 µM; Papp [7]: < 20 nm/s; IC50 [4]: > 100 µM; IC50 [5]: > 100 µM; IC50 [6]: > 100 µM

# The next lines start with results.
IC50 (THP-1) [µM],IC50 [1] [µM],Compound,other results
17,10,O=C(NC[C@@H]1CCNC1)c1ccc(-c2cnc3ccc(NCc4ccc(Cl)c(Cl)c4)nn23)cc1,
29,,CNc1ccc2ncc(-c3ccc(C(=O)NC[C@@H]4CCCN4)cc3)n2n1,
> 30,0.59,O=C(NCCN1CCCC1)c1ccc(-c2cnc3ccc(NCc4ccc(Cl)c(Cl)c4)nn23)cc1,IC50 [2]: > 100 µM; IC50 [3]: 4.6 µM; IC50 [4]: > 100 µM; IC50 [5]: > 100 µM; IC50 [6]: 90 µM
1.3,0.11,CN1CCC[C@H]1CNC(=O)c1ccc(-c2cnc3ccc(NCC4CC4)nn23)cc1,
,> 30,O=C(NC[C@@H]1CCCN1)c1ccc(-c2cnc3ccc(N4CCC(O)CC4)nn23)cc1,
4.4,,O=C(NC1CCNCC1)c1ccc(-c2cnc3ccc(NCc4ccc(Cl)c(Cl)c4)nn23)cc1,
1.7,0.27,CC(C)Nc1ccc2ncc(-c3ccc(C(=O)NC[C@@H]4CCCN4)cc3)n2n1,
> 30,,O=C(NCCN1CCCCC1)c1ccc(-c2cnc3ccc(NCc4ccc(Cl)c(Cl)c4)nn23)cc1,
> 30,1.4,O=C(c1ccc(-c2cnc3ccc(NCc4ccc(Cl)c(Cl)c4)nn23)cc1)N1CCC(N2CCCC2)CC1,
> 30,,O=C(NCC1CCNCC1)c1ccc(-c2cnc3ccc(NCc4ccc(Cl)c(Cl)c4)nn23)cc1,
,> 30,O=C(NC[C@@H]1CCCN1)c1ccc(-c2cnc3ccc(N4CCOCC4)nn23)cc1,
15,,CN(C)CCN(C)C(=O)c1ccc(-c2cnc3ccc(NCc4ccc(Cl)c(Cl)c4)nn23)cc1,
0.69,0.2,CN(C)CCNC(=O)c1ccc(-c2cnc3ccc(NCC4CC4)nn23)cc1,IC50 [2]: > 100 µM; IC50 [3]: > 100 µM; Papp [7]: > 500 nm/s; IC50 [4]: > 100 µM; IC50 [5]: > 100 µM; IC50 [6]: > 100 µM
> 30,,O=C(NC[C@@H]1CCCN1)c1ccc(-c2cnc3ccc(NCCCO)nn23)cc1,
0.49,,CCN1CCC[C@H]1CNC(=O)c1ccc(-c2cnc3ccc(NCC4CC4)nn23)cc1,
6.5,,O=C(NC1CCNC1)c1ccc(-c2cnc3ccc(NCc4ccc(Cl)c(Cl)c4)nn23)cc1 (stereo not drawn),
